In ChEMBL document CHEMBL1154400, “Pharmacokinetics of single- and multiple-dose oral clarithromycin in soft tissues determined by microdialysis” (Antimicrob Agents Chemother, 2007):

Key:
[1] = Terminal half life in human plasma unbound fraction at 500 mg, po, bid for 3 to 5 days; format: ADME, organism-based; details: read-out: beta t1/2 (converted)
Summary of the method: (§1)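 Free plasma concentrations obtained by applying each volunteer's measured protein binding to total plasma concentrations, measured by HPLC after the 250 mg single dose or the 500 mg b.i.d. steady-state dose, with sampling over 8 h.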

[2] = Terminal half life in human subcutaneous interstitial-space fluid of adipose tissue at 500 mg, po, bid for 3 to 5 days; format: ADME, organism-based; details: read-out: beta t1/2 (converted)
Summary of the method: (§2)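 Oral clarithromycin 500 mg b.i.d. for 3-5 days, starting 12 h after a single 250 mg dose; last dose given supervised on the morning of day 2 after a baseline blood draw and a 2-h trough dialysate. Sampling as on day 1: microdialysis of muscle and adipose tissue plus venous plasma over 8 h, HPLC. Dialysate concentrations corrected for individual recovery.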

[3] = Terminal half life in human interstitial-space fluid of skeletal muscle at 500 mg, po, bid for 3 to 5 days; format: ADME, organism-based, Muscle tissue; details: read-out: beta t1/2 (converted); summary of the method: as §2
[4] = tested on: Homo sapiens; test: Volume of distribution at steady state in human plasma at 500 mg, po, bid for 3 to 5 days; format: ADME, organism-based; details: in vivo
Summary of the method: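 Healthy male volunteers (n=7, 25–37 y) took clarithromycin 500 mg orally b.i.d. for 3–5 days, with the last dose supervised. Venous blood (lithium heparin) was sampled every 20 min over 0–4 h and every 30 min over 4–8 h, and plasma was assayed by HPLC. Vss = CL × MRT, with CL = dose × F/AUC0-∞ and F taken as 55%. AUCs were calculated by the linear trapezoidal rule.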

[5] = Total clearance in human plasma at 500 mg, po, bid for 3 to 5 days; format: ADME, organism-based
[6] = Drug uptake in human adipose tissue assessed as in vivo drug recovery by microdialysis; format: ADME, organism-based
Summary of the method: (§3)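 Retrodialysis after the 8-h sampling: clarithromycin 5 mg/liter added to the Ringer's perfusate (1.5 µl/min). Recovery (%) = 100 - 100 x Cdialysate/Cperfusate, taken as the mean of two measurements per subject, in muscle and adipose tissue probes.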

[7] = Drug uptake in human Skeletal muscles assessed as in vivo drug recovery by microdialysis; format: ADME, organism-based, Muscle tissue; summary of the method: as §3
[8] = Tmax in human interstitial-space fluid of skeletal muscle at 500 mg, po, bid for 3 to 5 days; format: ADME, organism-based, Muscle tissue; summary of the method: as §2
[9] = Terminal half life in human plasma at 500 mg, po, bid for 3 to 5 days; format: ADME, organism-based; details: read-out: beta t1/2 (converted); summary of the method: as §2
[10] = Tmax in human plasma at 500 mg, po, bid for 3 to 5 days; format: ADME, organism-based; summary of the method: as §2
[11] = Tmax in human plasma unbound fraction at 500 mg, po, bid for 3 to 5 days; format: ADME, organism-based; summary of the method: as §1
[12] = Tmax in human interstitial-space fluid of subcutaneous adipose tissue at 500 mg, po, bid for 3 to 5 days; format: ADME, organism-based; summary of the method: as §2
[13] = Protein binding in human plasma at 250 mg, po; format: ADME, organism-based; details: read-out: PPB (converted)
Summary of the method: (§4)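 Plasma ultrafiltration done for each volunteer on samples taken 80 and 180 min post-dose, after both the single dose and at steady state. 300 µl aliquots spun through 5,000-MW-cutoff regenerated-cellulose filters at 5,000 x g, 30 min, ambient temperature. Ultrafiltrate concentrations corrected for 5% mean membrane binding. Binding (%) = 100 - 100 x Cultrafiltrate corr/Cplasma total.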

[14] = Protein binding in human plasma at 500 mg, po bid for 3 to 5 days; format: ADME, organism-based; details: read-out: PPB (converted); summary of the method: as §4
[15] = AUC (0 to 8 hrs) in fasting human plasma at 250 mg, po; format: ADME, organism-based; design: dose 250 mg, time < 8 hr, route oral
Summary of the method: (§5)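 Healthy male volunteers aged 25-37 y, fasting; single oral 250 mg tablet after 60-min probe equilibration. Microdialysis probes in skeletal muscle and subcutaneous adipose tissue, perfused with Ringer's at 1.5 µl/min; dialysate and antecubital venous blood sampled every 20 min to 4 h, then every 30 min to 8 h. HPLC assay. Interstitial concentration = 100 x Cdialysate/recovery.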

[16] = tested on: Homo sapiens; test: Free AUC (0 to 8 hrs) in fasting human plasma at 250 mg, po; format: ADME, organism-based; details: in vivo; summary of the method: as §1
[17] = AUC (0 to 8 hrs) in fasting human interstitial-space fluid of subcutaneous adipose tissue at 250 mg, po; format: ADME, organism-based; summary of the method: as §5
[18] = AUC (0 to 8 hrs) in fasting human interstitial-space fluid of skeletal muscle at 250 mg, po; format: ADME, organism-based, Muscle tissue; design: time < 8 hr, dose 250 mg, route oral; summary of the method: as §5
[19] = AUC (0 to 24 hrs) in fasting human plasma at 250 mg, po; format: ADME, organism-based; design: dose 250 mg, time < 24 hr, route oral; summary of the method: as §5
[20] = tested on: Homo sapiens; test: Free AUC (0 to 24 hrs) in fasting human plasma at 250 mg, po; format: ADME, organism-based; details: in vivo
[21] = AUC (0 to 24 hrs) in fasting human interstitial-space fluid of subcutaneous adipose tissue at 250 mg, po; format: ADME, organism-based; summary of the method: as §5
[22] = AUC (0 to 24 hrs) in fasting human interstitial-space fluid of skeletal muscle at 250 mg, po; format: ADME, organism-based, Muscle tissue; design: time < 24 hr, dose 250 mg, route oral; summary of the method: as §5
[23] = Ratio of AUC (0 to 24 hrs) in fasting human interstitial-space fluid of subcutaneous adipose tissue to free AUC (0 to 24 hrs) in fasting human plasma at 250 mg, po; format: ADME, organism-based; details: read-out: Ratio AUC
Summary of the method: (§6)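 AUC0-8, AUC0-12 and AUC0-24 by the linear trapezoidal rule. Values at 12 h and 24 h extrapolated as C8 x e^(-kel x t) from the 8-h concentration. At steady state, AUC0-24 = AUC0-12 x 2. Tissue-to-free-plasma ratios use free plasma AUC, from each subject's own protein binding.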

[24] = Ratio of AUC (0 to 24 hrs) in fasting human interstitial-space fluid of skeletal muscle to free AUC (0 to 24 hrs) in fasting human plasma at 250 mg, po; format: ADME, organism-based; details: read-out: Ratio AUC; summary of the method: as §6
[25] = Cmax in fasting human plasma at 250 mg, po; format: ADME, organism-based; design: dose 250 mg, route oral; summary of the method: as §5
[26] = tested on: Homo sapiens; test: Free Cmax in fasting human plasma at 250 mg, po; format: ADME, organism-based; details: in vivo; summary of the method: as §1

Which half-life [1] does the source give for `CC[C@H]1OC(=O)[C@H](C)[C@@H](O[C@H]2C[C@@](C)(OC)[C@@H](O)[C@H](C)O2)[C@H](C)[C@@H](O[C@@H]2O[C@H](C)C[C@H](N(C)C)[C@H]2O)[C@](C)(OC)C[C@@H](C)C(=O)[C@H](C)[C@@H](O)[C@]1(C)O` [CLARITHROMYCIN] here?
Its half-life is 3.7 h.

What about the half-life [2] of the same molecule?
Its half-life is 3.4 h.

And the half-life [3]?
The half-life was 3.8 h.

And the Vdss [4]?
Its Vdss is 126.5 L.

What about the CL/F [5] of the same molecule?
The CL/F was 312 mL/min.

What about the Activity [6] of the same molecule?
Its Activity is 57.7%.

And the Activity [7]?
Its Activity is 54.3%.

What about the Tmax [8] of the same molecule?
Its Tmax is 3.8 h.

What about the half-life [9] of the same molecule?
Its half-life is 3.7 h.

And the Tmax [10]?
The Tmax was 3.2 h.

What about the Tmax [11] of the same molecule?
Its Tmax is 3.2 h.

What about the Tmax [12] of the same molecule?
The Tmax was 4 h.

And the fraction unbound [13]?
Its fraction unbound is 0.287.

And the fraction unbound [14]?
Its fraction unbound is 0.231.

What about the AUC(0-t) at 8 h [15] of the same molecule?
The AUC(0-t) at 8 h was 3630 ng·h/mL.

What about the fAUC [16] of the same molecule?
Its fAUC is 990 ng·h/mL.

And the AUC(0-t) [17]?
The AUC(0-t) was 240 ng·h/mL.

And the AUC(0-t) at 8 h [18]?
Its AUC(0-t) at 8 h is 290 ng·h/mL.

What about the AUC(0-t) at 24 h [19] of the same molecule?
Its AUC(0-t) at 24 h is 4450 ng·h/mL.

What about the fAUC [20] of the same molecule?
The fAUC was 1210 ng·h/mL.

What about the AUC(0-t) [21] of the same molecule?
The AUC(0-t) was 350 ng·h/mL.

What about the AUC(0-t) at 24 h [22] of the same molecule?
Its AUC(0-t) at 24 h is 480 ng·h/mL.

What about the Kp uu [23] of the same molecule?
Its Kp uu is 0.29.

What about the Kp uu [24] of the same molecule?
The Kp uu was 0.42.

What about the Cmax [25] of the same molecule?
Its Cmax is 1090 ng/mL.

And the fCmax [26]?
Its fCmax is 0.31 mg/L.
